Source: PubChem (several laboratories)
EphB4 ephrin blk = EphB4-ephrin-B2 interaction antagonism; P54760; EphB4 LBD / TNYL-RAW-Alexa532 peptide, fluorescence polarization; inhibition, % at 7 µM; hit rate 0.15% among 97,000;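 active = inhibition above the screen-wide mean inhibition plus 3 SD, cut at about 15% in these data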
Target sequence (P54760 whole entry, looked up, the tested form may be a part): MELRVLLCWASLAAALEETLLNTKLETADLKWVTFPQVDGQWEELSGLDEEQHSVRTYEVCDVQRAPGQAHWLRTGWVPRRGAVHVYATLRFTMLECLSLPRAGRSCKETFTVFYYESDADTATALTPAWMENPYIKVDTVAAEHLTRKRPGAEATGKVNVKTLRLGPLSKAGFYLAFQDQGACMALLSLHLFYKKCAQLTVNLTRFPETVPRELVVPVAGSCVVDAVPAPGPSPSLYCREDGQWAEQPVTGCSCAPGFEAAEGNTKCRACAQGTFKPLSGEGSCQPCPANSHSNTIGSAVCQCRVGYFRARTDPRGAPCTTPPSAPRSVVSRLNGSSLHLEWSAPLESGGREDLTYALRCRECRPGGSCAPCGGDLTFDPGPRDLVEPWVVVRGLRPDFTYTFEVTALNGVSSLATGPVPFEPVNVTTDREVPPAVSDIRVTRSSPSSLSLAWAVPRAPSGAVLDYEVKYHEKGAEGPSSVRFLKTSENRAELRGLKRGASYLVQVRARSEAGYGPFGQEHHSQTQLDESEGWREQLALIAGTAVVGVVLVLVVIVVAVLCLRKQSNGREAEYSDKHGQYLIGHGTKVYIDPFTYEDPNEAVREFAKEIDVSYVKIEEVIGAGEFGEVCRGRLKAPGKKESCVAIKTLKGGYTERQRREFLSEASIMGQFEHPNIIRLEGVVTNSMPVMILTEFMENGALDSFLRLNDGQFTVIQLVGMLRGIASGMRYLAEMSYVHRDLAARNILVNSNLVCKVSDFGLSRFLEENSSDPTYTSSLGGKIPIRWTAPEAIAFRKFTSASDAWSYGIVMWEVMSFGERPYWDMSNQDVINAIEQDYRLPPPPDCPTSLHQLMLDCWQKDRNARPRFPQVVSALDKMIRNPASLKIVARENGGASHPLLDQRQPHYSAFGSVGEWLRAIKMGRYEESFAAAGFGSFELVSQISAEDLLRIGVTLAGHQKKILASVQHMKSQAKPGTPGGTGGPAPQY
PLK1 kinase inh = inhibitors of human PLK1 kinase | P53350 | recombinant PLK1 kinase, TR-FRET peptide phosphorylation | inhibition, % at 10 µM | hit rate 0.53% among 97,000 | AID 619;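 active = inhibition of 50% or more in the single-concentration screen; inactive = inhibition below 50%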
HIV Rev-RRE inh = inhibitors of HIV-1 Rev-RRE RNA interaction; hit rate 0.79% among 97,000; inhibition, % at 8 µM; P05866; Rev peptide-RRE RNA binding, FRET;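 active = inhibition above the screen-wide mean plus 3 SD, cut at about 35% in these data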
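Assay system: labelled RRE RNA duplex and labelled Rev peptide / Medium: HEPES pH 7.5 salt buffer with EDTA / Reagent: labelled Rev peptide / Schedule: 5 + 15 min at 25 °C / Signal: FRET, excitation 480 nm, emission 540 nm donor and 671 nm acceptor / Benchmarks: DMSO and neomycin B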
hDAT+cocaine = human DAT dopamine uptake with cocaine, either direction; Q01959; LLC-PK1 hDAT cells, [14C]-dopamine uptake with cocaine IC80; actives deviate in either direction; B-score at 10 µM; hit rate 1.3% among 110,000;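 active = Z score or B-score, a plate-position-corrected score, falls beyond the plate's 99.7% confidence bounds, in either direction; inactive = both scores lie inside the 99.7% bounds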
FAK blocker = blocks human focal adhesion kinase activity; Q05397; biochemical FAK kinase activity assay; inhibition, %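 (tested at 7 µM)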; hit rate 0.84% among 97,000; AID 727; in the data active = inhibition above about 19%
PLK1 PBD inh = blocks phosphopeptide binding to human Plk1 polo box domain | hit rate 0.13% among 97,000 | inhibition, %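 (tested at about 20 µM)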 | P53350 | AID 693 | Plk1 PBD phosphopeptide binding, fluorescence polarization; in the data active = inhibition above about 34%, passing the limit was not always enough
Large screens that a line does not name were inactive; [ ] = dose if it differs, or a comment. In the library only some 3.2% were active in any assay of this set; here they are far more common.

COC(=O)C1C2C=CC3(CN(C(C)c4ccc(OC)cc4)C(=O)C13)O2 (stereo unspecified)	none (no result: EphB4 ephrin blk, PLK1 kinase inh, HIV Rev-RRE inh, FAK blocker, PLK1 PBD inh)
Cc1c(C(=O)NCCN2CCOCC2)oc2ccc(S(=O)(=O)N3CCCCCC3)cc12	hDAT+cocaine 2.04 (no result: EphB4 ephrin blk, PLK1 kinase inh, HIV Rev-RRE inh, FAK blocker, PLK1 PBD inh)
COC(=O)c1cc2c(C)cc3ccc(C)cn3c-2c1C(=O)OC	HIV Rev-RRE inh 36
CCOC(=O)C1=C(C)NC(C)=C(C(=O)OCC)C1C(=O)OCC(=O)NC(C)C	none
N#Cc1c(N2CCCCC2)nc(N)c2c(N)nc3c(c12)CC(c1ccccc1)O3 (stereo unspecified)	none
O=C1C(=O)c2ccc(-c3ccccc3)cc2-c2ccccc21	FAK blocker 55.6
CCOc1ccc2nc(SCC(=O)N3CCN(C(=O)c4ccco4)CC3)sc2c1	hDAT+cocaine -1.73
COc1ccc2ccccc2c1C(O)c1nccn1C (stereo unspecified)	HIV Rev-RRE inh 135[fluorescence artefact?]
CCCNC(=O)CS(=O)Cc1nc(-c2cccc(OC)c2)oc1C (stereo unspecified)	none
CCOC(=O)C1CCN(S(=O)(=O)c2c(C)n(C)c(=O)n(C)c2=O)CC1	none
CCCNC(=O)C1CCN(S(=O)(=O)c2ccc(Br)cc2)CC1	none
Cc1noc(C)c1C(=O)NCCc1ccc(Cl)cc1	HIV Rev-RRE inh 95[fluorescence artefact?]
CCOC(=O)c1cccc(NS(=O)(=O)c2ccc(NC(C)=O)cc2)c1	none
CCCC(=O)N1CCN(c2nc(CC(C)C)c3c(c2C#N)CCC3)CC1	hDAT+cocaine 2.61
CCO[C@H]1OC(C(=O)NCc2ccccc2)=C[C@@H](c2ccccc2)[C@@H]1CCCO	none (no result: EphB4 ephrin blk, PLK1 kinase inh, HIV Rev-RRE inh, FAK blocker, PLK1 PBD inh)
Cc1csc(NC(=O)CSc2nnc3c4ccccc4nc(C(C)(C)C)n23)n1	none
COCCn1c(SCC(=O)NCc2ccc3c(c2)OCO3)nnc1-c1c[nH]c2ccccc12	PLK1 kinase inh 63
CCN(CC)c1ccc(C2CC(=O)Nc3cc(OC)c(OC)cc32)cc1 (stereo unspecified)	hDAT+cocaine 2.4
O=c1cc(-c2ccccc2Cl)oc2c([N+](=O)[O-])c(O)cc(O)c12	none (no result: EphB4 ephrin blk, PLK1 kinase inh, HIV Rev-RRE inh, FAK blocker, PLK1 PBD inh)
CCOc1cc(C(=O)Nc2cc(C)ccn2)cc(OCC)c1OCC	hDAT+cocaine 3
CN(CC(=O)Nc1nccs1)S(=O)(=O)c1ccc(F)cc1	PLK1 kinase inh 53
CCOCC(=O)Nc1nc2c(s1)C(=O)CC(C)(C)C2	none
COc1ccc(S(=O)(=O)N2CCC(C(=O)NCc3ccccn3)CC2)cc1C	none
CC(C)/C=C1\CCCCC1N(C)C(=O)NC(C)C (stereo unspecified)	none
O=C(c1ccc(Cn2cc(Br)cn2)o1)n1cccn1	none
CC1(C)Cc2c(c(N3CCOCC3)nc3sc(-c4ccc(C(=O)O)o4)c(N)c23)CO1	HIV Rev-RRE inh 40.2
O=C(Nc1cc(Cl)ccc1Cl)C1CC(=O)N(c2ccc(Br)cc2)C1 (stereo unspecified)	none
Cn1c(SCC(=O)Nc2nccs2)nnc1-c1ccco1	none
CCc1cccc(C)c1NC(=O)CN1C(=O)c2ccccc2S1(=O)=O	PLK1 kinase inh 69
CCCCNC(=O)CSc1nc2ccsc2c(=O)n1C1CCN(C(=O)OCC)CC1	none
CCCNC(=O)Cn1nc(C(F)(F)F)c2c1CCCC2	none
O=C(OCc1nnc(-c2ccccc2)o1)C1CCN(S(=O)(=O)c2cccs2)CC1	none
S=c1[nH]nc(Cc2cccc3ccccc23)n1-c1ccccc1	none
O=S(=O)(NCc1ccccn1)c1ccccc1	hDAT+cocaine -2.9
CN1CCc2c(sc3c2C(=O)NC(c2cccs2)N3)C1 (stereo unspecified)	HIV Rev-RRE inh 67
O=C(O)c1ccccc1SC1CC(=O)N(C2CCCCC2)C1=O (stereo unspecified)	PLK1 kinase inh 69.2
Cc1ccc(NC(=O)CS(=O)CC(=O)NC(C)CCc2ccco2)cc1Cl (stereo unspecified)	none
Cc1ccc(OCCSc2ncnc3nc[nH]c23)cc1	PLK1 kinase inh 56
COC(=O)c1ccc(NC(=O)c2ccccc2SC)cc1	hDAT+cocaine 3.26
Cc1ccnc(NC(=O)c2cccc(NS(=O)(=O)c3ccccc3C)c2)c1	hDAT+cocaine 0.47
COc1ccc(-c2ccc(C3C(C#N)=C(N)Oc4n[nH]c(C)c43)o2)cc1 (stereo unspecified)	HIV Rev-RRE inh 52
O=C(C1CCCN1C(=O)c1cccs1)N1CCc2ccccc21 (stereo unspecified)	none
NC(=O)c1cnccn1	none (no result: EphB4 ephrin blk, PLK1 kinase inh, HIV Rev-RRE inh, FAK blocker, PLK1 PBD inh)
CCC1CCCCN1Cc1cc(OC)c(O)c([N+](=O)[O-])c1 (stereo unspecified)	none
CCOc1ccc(C(=O)N2CCCC2)cc1	hDAT+cocaine 5.88
CC1(C)Cc2nc3sc(C(=O)NCCO)c(N)c3cc2CO1	none
COc1cc(/C=N/NC(=O)COc2ccc(Cl)cc2)ccc1OS(=O)(=O)c1ccc(C)cc1	hDAT+cocaine -8.3
Nc1ccccc1-c1nnn(CC(=O)N2CCCc3ccccc32)n1	none
Cc1cc(C)c2nc(N3CCC(C(=O)N4CCN(C(=O)c5ccco5)CC4)CC3)sc2c1	hDAT+cocaine 3.7
Cc1nc2cc(C(=O)O)ccc2n1-c1ccccc1	PLK1 kinase inh 69
COCCn1c(SCc2ccc(C(=O)OC)o2)nnc1-c1c[nH]c2ccccc12	PLK1 kinase inh 59
CCN(CC)c1ccc2cc(-c3nnc(-c4ccncc4)o3)c(=O)oc2c1	HIV Rev-RRE inh 142.7[fluorescence artefact?]
COc1ccc(N2CCN(C(=O)c3cc4c(-c5cccc(OC)c5)nn(C)c4s3)CC2)cc1	hDAT+cocaine 2 (no result: EphB4 ephrin blk, PLK1 kinase inh, HIV Rev-RRE inh, FAK blocker, PLK1 PBD inh)
Cn1/c(=N/N=C/c2ccc([N+](=O)[O-])cc2)sc2ccccc21	HIV Rev-RRE inh 58
Cc1nn(Cc2ccccc2)c(C)c1NC(=O)CSc1nc2sc3c(c2c(=O)n1C)CCC3	none
CCN1C(=O)c2cccc3c(S(=O)(=O)NCc4cccnc4)ccc1c23	none
Cc1ccc(C)n1/N=C1/NC(=O)CS1	hDAT+cocaine -3.1
COc1ccc(Nc2nnc(SCc3cc(=O)n4ccsc4n3)s2)cc1	HIV Rev-RRE inh 42
CC(=O)Oc1cc2c(cc1Cl)C1(CC(c3ccccc3Cl)O2)CC(C)(C)NC(=S)N1 (stereo unspecified)	none
Cc1ccc(N2CC3=C(C2=O)C(c2ccccc2)NC(=O)N3C)cc1 (stereo unspecified)	hDAT+cocaine -1.5
O=C(Nc1ccc2nc(-c3ccccc3)[nH]c2c1)c1ccco1	none
Cc1ccccc1-n1ncc2c(SCC(=O)N3c4ccccc4CC3C)ncnc21 (stereo unspecified)	none
CCN(CC)c1ccc2cc(C(C)=O)c(=O)oc2c1	HIV Rev-RRE inh 126.1[fluorescence artefact?]
COC(=O)c1ccc(C)c(NC(=O)CN2C(=O)c3ccccc3S2(=O)=O)c1	none
O=S(=O)(Nc1nc2ccccc2s1)c1ccc(Br)s1	hDAT+cocaine -3.88
COC(=O)[C@@H]1C[C@@]2(Br)c3ccccc3N(S(=O)(=O)c3ccccc3)[C@H]2N1C(=O)OC	none (no result: EphB4 ephrin blk, PLK1 kinase inh, HIV Rev-RRE inh, FAK blocker, PLK1 PBD inh)
